Values after ≈ are worked out from the molar mass of the structure shown.
Legend:
Type in all cases: functional
Candida albicans = experiment: Antifungal activity against Candida albicans clinical isolate after 24 hrs by sabouraud dextrose broth based microdilution method
Method in brief: (§1)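 Clinical isolates identified by conventional methods and subcultured for purity. Broth microdilution per NCCLS in Sabouraud dextrose broth; compounds dissolved in DMSO and serially diluted; inoculum 10^3/mL. Controls: fungi without compound, medium only. Incubated 24 h at 37 °C. MIC is the lowest concentration with complete growth inhibition by unaided eye. Values are geometric means over isolates per species.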

Nakaseomyces glabratus = experiment: Antifungal activity against Candida glabrata clinical isolate after 24 hrs by sabouraud dextrose broth based microdilution method; method in brief: as §1
Pichia kudriavzevii = experiment: Antifungal activity against Candida krusei clinical isolate after 24 hrs by sabouraud dextrose broth based microdilution method; method in brief: as §1
Candida parapsilosis = experiment: Antifungal activity against Candida parapsilosis clinical isolate after 24 hrs by sabouraud dextrose broth based microdilution method; details: Lodderomyces parapsilosis; method in brief: as §1
Candida tropicalis = experiment: Antifungal activity against Candida tropicalis clinical isolate after 24 hrs by sabouraud dextrose broth based microdilution method; method in brief: as §1
Escherichia coli = experiment: Antibacterial activity against Escherichia coli at after 18 to 22 hrs by broth microdilution method
Method in brief: (§2)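 Broth microdilution per NCCLS in Mueller-Hinton II broth; isolates subcultured for purity. Compounds dissolved in DMSO, serial dilutions 256 to 0.5 µg/mL; inoculum 10^5/mL. Controls: organism without compound, medium only. Incubation 18 to 22 h at 35 °C. MIC is the lowest concentration giving complete growth inhibition, read by unaided eye.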

Klebsiella oxytoca = experiment: Antibacterial activity against Klebsiella oxytoca after 18 to 22 hrs by broth microdilution method; method in brief: as §2
Enterobacter sp. = experiment: Antibacterial activity against Enterobacter sp. after 18 to 22 hrs by broth microdilution method; method in brief: as §2
Proteus mirabilis = experiment: Antibacterial activity against Proteus mirabilis after 18 to 22 hrs by broth microdilution method; method in brief: as §2
Staphylococcus warneri = experiment: Antibacterial activity against Staphylococcus warneri after 18 to 22 hrs by broth microdilution method; method in brief: as §2
Enterococcus faecalis = experiment: Antibacterial activity against […] faecalis after 18 to 22 hrs by broth microdilution method; method in brief: as §2
[Candida] sake = Antifungal activity against Candida sake clinical isolate after 24 hrs by sabouraud dextrose broth based microdilution method; details: Fermentozyma sake; method in brief: as §1
[1] = system: Staphylococcus haemolyticus; experiment: Antibacterial activity against Staphylococcus haemolyticus after 18 to 22 hrs by broth microdilution method; method in brief: as §2
Staphylococcus aureus = experiment: Antibacterial activity against Staphylococcus aureus after 18 to 22 hrs by broth microdilution method; method in brief: as §2

Compound | MIC (Candida albicans) [µg/mL] | MIC (Nakaseomyces glabratus) [µg/mL] | MIC (Pichia kudriavzevii) [µg/mL] | MIC (Candida parapsilosis) [µg/mL] | MIC (Candida tropicalis) [µg/mL] | MIC (Escherichia coli) [µg/mL] | MIC (Klebsiella oxytoca) [µg/mL] | MIC (Enterobacter sp.) [µg/mL] | MIC (Proteus mirabilis) [µg/mL] | MIC (Staphylococcus warneri) [µg/mL] | MIC (Enterococcus faecalis) [µg/mL] | MIC ([Candida] sake) [µg/mL] | MIC [1] [µg/mL] | MIC (Staphylococcus aureus) [µg/mL]
CCC(CC)=N/N=C1\SCC(=O)N1Cc1ccc([N+](=O)[O-])cc1 | 2 (≈ 5.98 µM) | 8 (≈ 23.9 µM) | 32 (≈ 95.7 µM) | 128 (≈ 383 µM) | 8 (≈ 23.9 µM) | > 256 | > 256 | > 256 | > 256 | > 256 | > 256 | 2 (≈ 5.98 µM) | > 256 | > 256
O=C1c2ccccc2C(=O)N1CN1C(=O)CS/C1=N\N=C1CCCCCC1 | 4 (≈ 10.4 µM) | 16 (≈ 41.6 µM) | 16 (≈ 41.6 µM) | 4 (≈ 10.4 µM) | 32 (≈ 83.2 µM) | > 256 | > 256 | > 256 | > 256 | > 256 | > 256 | 16 (≈ 41.6 µM) | > 256 | > 256
CCC/C(C)=N/N=C1\SCC(=O)N1CN1C(=O)c2ccccc2C1=O | 2 (≈ 5.58 µM) | 2 (≈ 5.58 µM) | 2 (≈ 5.58 µM) | 2 (≈ 5.58 µM) | 4 (≈ 11.2 µM) | > 256 | > 256 | > 256 | > 256 | > 256 | > 256 | 4 (≈ 11.2 µM) | > 256 | > 256
O=C1CS/C(=N\N=C\c2ccc3c(c2)OCO3)N1Cc1cccc2ccccc12 | 8 (≈ 19.8 µM) | 4 (≈ 9.91 µM) | 8 (≈ 19.8 µM) | 16 (≈ 39.7 µM) | 16 (≈ 39.7 µM) | > 256 | > 256 | > 256 | > 256 | > 256 | > 256 | 8 (≈ 19.8 µM) | > 256 | > 256
O=C1CS/C(=N\N=C\c2ccco2)N1Cc1cccc2ccccc12 | 16 (≈ 45.8 µM) | 8 (≈ 22.9 µM) | 16 (≈ 45.8 µM) | 16 (≈ 45.8 µM) | 8 (≈ 22.9 µM) | > 256 | > 256 | > 256 | > 256 | > 256 | > 256 | 2 (≈ 5.72 µM) | > 256 | > 256
CC1CCCC/C1=N\N=C1/SCC(=O)N1Cc1ccc([N+](=O)[O-])cc1 (configuration not stated) | 16 (≈ 44.4 µM) | 32 (≈ 88.8 µM) | 2 (≈ 5.55 µM) | 16 (≈ 44.4 µM) | 4 (≈ 11.1 µM) | > 256 | > 256 | > 256 | > 256 | > 256 | > 256 | 4 (≈ 11.1 µM) | > 256 | > 256
O=C1CS/C(=N\N=C2CCCCC2)N1Cc1cccc2ccccc12 | 2 (≈ 5.69 µM) | 32 (≈ 91 µM) | 16 (≈ 45.5 µM) | 8 (≈ 22.8 µM) | 8 (≈ 22.8 µM) | > 256 | > 256 | > 256 | > 256 | > 256 | > 256 | 32 (≈ 91 µM) | > 256 | > 256
O=C1c2ccccc2C(=O)N1CN1C(=O)CS/C1=N\N=C1CCCCC1 | 8 (≈ 21.6 µM) | 16 (≈ 43.2 µM) | 16 (≈ 43.2 µM) | 8 (≈ 21.6 µM) | 8 (≈ 21.6 µM) | > 256 | > 256 | > 256 | > 256 | > 256 | > 256 | 32 (≈ 86.4 µM) | > 256 | > 256
O=C1CS/C(=N\N=C\c2ccc3c(c2)OCO3)N1Cc1ccc([N+](=O)[O-])cc1 | 256 (≈ 643 µM) | 32 (≈ 80.3 µM) | 8 (≈ 20.1 µM) | 16 (≈ 40.2 µM) | 16 (≈ 40.2 µM) | > 256 | > 256 | > 256 | > 256 | > 256 | > 256 | 16 (≈ 40.2 µM) | > 256 | > 256
CC/C(C)=N/N=C1\SCC(=O)N1Cc1ccc([N+](=O)[O-])cc1 | 2 (≈ 6.24 µM) | 2 (≈ 6.24 µM) | 2 (≈ 6.24 µM) | 2 (≈ 6.24 µM) | 128 (≈ 400 µM) | > 256 | > 256 | > 256 | > 256 | > 256 | > 256 | 8 (≈ 25 µM) | > 256 | > 256
CC1CC/C(=N\N=C2/SCC(=O)N2Cc2cccc3ccccc23)C1 (configuration not stated) | 2 (≈ 5.69 µM) | 16 (≈ 45.5 µM) | 256 (≈ 728 µM) | 64 (≈ 182 µM) | 128 (≈ 364 µM) | > 256 | > 256 | > 256 | > 256 | > 256 | > 256 | 256 (≈ 728 µM) | > 256 | > 256
C/C(=N\N=C1/SCC(=O)N1Cc1ccc([N+](=O)[O-])cc1)c1ccccn1 | 4 (≈ 10.8 µM) | 32 (≈ 86.6 µM) | 32 (≈ 86.6 µM) | 4 (≈ 10.8 µM) | 4 (≈ 10.8 µM) | > 256 | > 256 | > 256 | > 256 | > 256 | > 256 | 4 (≈ 10.8 µM) | > 256 | > 256
CCCCC/C(C)=N/N=C1\SCC(=O)N1Cc1cccc2ccccc12 | 4 (≈ 10.9 µM) | 8 (≈ 21.8 µM) | 2 (≈ 5.44 µM) | 2 (≈ 5.44 µM) | 64 (≈ 174 µM) | > 256 | > 256 | > 256 | > 256 | > 256 | > 256 | 2 (≈ 5.44 µM) | > 256 | > 256
O=C1CS/C(=N\N=C\c2cccc3ccccc23)N1Cc1cccc2ccccc12 | 256 (≈ 625 µM) | 64 (≈ 156 µM) | 8 (≈ 19.5 µM) | 8 (≈ 19.5 µM) | 32 (≈ 78.1 µM) | > 256 | > 256 | > 256 | > 256 | > 256 | > 256 | 8 (≈ 19.5 µM) | > 256 | > 256
CCC/C(C)=N/N=C1\SCC(=O)N1Cc1ccc([N+](=O)[O-])cc1 | 2 (≈ 5.98 µM) | 2 (≈ 5.98 µM) | 16 (≈ 47.8 µM) | 16 (≈ 47.8 µM) | 64 (≈ 191 µM) | > 256 | > 256 | > 256 | > 256 | > 256 | > 256 | 8 (≈ 23.9 µM) | > 256 | > 256
C/C(=N\N=C1/SCC(=O)N1Cc1ccc([N+](=O)[O-])cc1)c1ccco1 | 32 (≈ 89.3 µM) | 32 (≈ 89.3 µM) | 4 (≈ 11.2 µM) | 8 (≈ 22.3 µM) | 16 (≈ 44.6 µM) | > 256 | > 256 | > 256 | > 256 | > 256 | > 256 | 8 (≈ 22.3 µM) | > 256 | > 256
C=CCC/C(C)=N/N=C1\SCC(=O)N1Cc1ccc([N+](=O)[O-])cc1 | 4 (≈ 11.5 µM) | 8 (≈ 23.1 µM) | 32 (≈ 92.4 µM) | 32 (≈ 92.4 µM) | 8 (≈ 23.1 µM) | > 256 | > 256 | > 256 | > 256 | > 256 | > 256 | 8 (≈ 23.1 µM) | > 256 | > 256
OC(Cn1cncn1)(Cn1cncn1)c1ccc(F)cc1F [FLUCONAZOLE] | 2 (≈ 6.53 µM) | 2 (≈ 6.53 µM) | 2 (≈ 6.53 µM) | 2 (≈ 6.53 µM) | 2 (≈ 6.53 µM) | – | – | – | – | – | – | 2 (≈ 6.53 µM) | – | –
Clc1ccc(C(Cn2ccnc2)OCc2ccsc2Cl)c(Cl)c1 (configuration not stated) [TIOCONAZOLE] | 8 (≈ 20.6 µM) | 4 (≈ 10.3 µM) | 8 (≈ 20.6 µM) | 8 (≈ 20.6 µM) | 8 (≈ 20.6 µM) | – | – | – | – | – | – | 4 (≈ 10.3 µM) | – | –
Clc1ccccc1C(c1ccccc1)(c1ccccc1)n1ccnc1 [CLOTRIMAZOLE] | 2 (≈ 5.8 µM) | 2 (≈ 5.8 µM) | 2 (≈ 5.8 µM) | 2 (≈ 5.8 µM) | 2 (≈ 5.8 µM) | – | – | – | – | – | – | 2 (≈ 5.8 µM) | – | –
Clc1ccc(COC(Cn2ccnc2)c2ccc(Cl)cc2Cl)c(Cl)c1 (configuration not stated) [MICONAZOLE] | 2 (≈ 4.81 µM) | 4 (≈ 9.61 µM) | 4 (≈ 9.61 µM) | 4 (≈ 9.61 µM) | 2 (≈ 4.81 µM) | – | – | – | – | – | – | 2 (≈ 4.81 µM) | – | –
CC(C)(O/N=C(\C(=O)N[C@@H]1C(=O)N2C(C(=O)[O-])=C(C[n+]3ccccc3)CS[C@H]12)c1csc(N)n1)C(=O)O [CEFTAZIDIME] | – | – | – | – | – | 4 (≈ 7.32 µM) | 8 (≈ 14.6 µM) | 8 (≈ 14.6 µM) | 8 (≈ 14.6 µM) | 4 (≈ 7.32 µM) | 4 (≈ 7.32 µM) | – | 4 (≈ 7.32 µM) | 2 (≈ 3.66 µM)
C[C@@H]1[C@H](O)[C@@H](C)/C=C/C=C/C=C/C=C/C=C/C=C/C=C/[C@H](O[C@@H]2O[C@H](C)[C@@H](O)[C@H](N)[C@@H]2O)C[C@@H]2O[C@](O)(C[C@@H](O)C[C@@H](O)[C@H](O)CC[C@@H](O)C[C@@H](O)CC(=O)O[C@H]1C)C[C@H](O)[C@H]2C(=O)O [AMPHOTERICIN B] | 4 (≈ 4.33 µM) | 4 (≈ 4.33 µM) | 4 (≈ 4.33 µM) | 2 (≈ 2.16 µM) | 2 (≈ 2.16 µM) | – | – | – | – | – | – | 2 (≈ 2.16 µM) | – | –
CC(=O)N1CCN(c2ccc(OCC3COC(Cn4ccnc4)(c4ccc(Cl)cc4Cl)O3)cc2)CC1 (configuration not stated) [KETOCONAZOLE] | 2 (≈ 3.76 µM) | 2 (≈ 3.76 µM) | 4 (≈ 7.53 µM) | 2 (≈ 3.76 µM) | 2 (≈ 3.76 µM) | – | – | – | – | – | – | 4 (≈ 7.53 µM) | – | –
